Data on five compounds can be found in ChEMBL document CHEMBL4376841, “Discovery of a Synergistic Inhibitor of cAMP-Response Element Binding Protein (CREB)-Mediated Gene Transcription with 666-15” (J Med Chem, 2019).

Data set [1] is described as follows: Drug level in pH 7.4 PBS treated with 2-(3-(2-Aminoethoxy)-2-naphthamido)-5-chlorophenyl 3-(3- Aminopropoxy)-2-naphthoate Dihydrochloride assessed as compound formation by NMR analysis. It counts as physicochemical. The conditions noted are these: buffer.
Data set [2] is described as follows: Solubility in ddIH2O. It counts as physicochemical. The conditions noted are these: ddIH2O (double-deionized water).
Data set [3] in a line: Inhibition of CREB (unknown origin) expressed in HEK293T cells assessed as inhibition of forskolin-induced CREB transcription activity incubated for 30 mins by luciferase reporter gene assay. It counts as cell-based. The following applies: Homo sapiens, HEK-293T, 0.5 h. Put shortly: (§1)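 HEK293T cells were transfected for 3 h with pCRE-RLuc (Renilla luciferase driven by three tandem CRE copies), then replated and left to attach overnight. Compounds, alone or combined, were added 30 min before Fsk (10 μM), followed by 5 h at 37 °C. Renilla luciferase was normalised to well protein (RLU/μg). IC50 came from nonlinear regression; at least two independent experiments in triplicate.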

The nature of data set [4]: Drug metabolism in pH 7.4 PBS assessed as 3-(3-aminopropoxy)-N-(4-chloro-2-hydroxy-phenyl)naphthalene-2-carboxamide formation by NMR analysis.
The nature of data set [5]: Drug metabolism in pH 7.4 PBS assessed as 3,4-Dihydronaphtho[2,3-f][1,4]oxazepin-5(2H)-one formation by NMR analysis.
The nature of data set [6]: Drug metabolism in pH 7.4 PBS assessed as tert-butyl 3-(3-(2-(tert-butoxycarbonyloxy)-4-chlorophenylcarbamoyl)naphthalen-2-yloxy)propylcarbamate formation by NMR analysis.
The species entered for data set [7] is Homo sapiens. As to the kind of experiment: Synergistic potentiation of 2-(3-(2-Aminoethoxy)-2-naphthamido)-5-chlorophenyl 3-(3- Aminopropoxy)-2-naphthoate Dihydrochloride-induced inhibition of CREB (unknown origin) expressed in HEK293T cells assessed as inhibition of forskolin-induced CREB transcription activity at 5 to 10 uM incubated for 30 mins by luciferase reporter gene assay. It counts as cell-based. Put shortly: as §1

The test system of data set [8] is MDA-MB-231. Briefly: Growth inhibition of human MDA-MB-231 cells at 0.5 to 1 uM incubated for 72 hrs by MTT assay. It counts as functional, cell-based. Put shortly: (§2)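 MDA-MB-231 cells were seeded at 1000/well, attached overnight, then given compounds (alone or combined) for 72 h at 37 °C. MTT (0.5 mg/mL) was added for 3 h, formazan dissolved in DMSO, and A570 read. Growth % = 100×(A_treated − A_initial)/(A_control − A_initial), with time-0 baseline.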

For data set [9], the species on record is Homo sapiens. As to the kind of experiment: Inhibition of CREB in HEK293T cells assessed as inhibition of Fsk-induced NR4A2 gene expression at 5 uM pre-incubated for 1 hr before Fsk stimulation for 45 mins by qRT-PCR analysis. It counts as cell-based. Put shortly: (§3)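 HEK293T cells in DMEM/10% FBS were pretreated with compounds, singly or in combination, for 1 h, then stimulated with Fsk (10 μM) for 45 min. Total RNA was isolated and NR4A2 transcript measured by qRT-PCR using the ΔΔCt method, with HPRT as reference. SEM of two independent experiments in triplicate; Student t-test.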

The species named for data set [10] is Homo sapiens. Briefly: Synergistic potentiation of 2-(3-(2-Aminoethoxy)-2-naphthamido)-5-chlorophenyl 3-(3- Aminopropoxy)-2-naphthoate Dihydrochloride-induced inhibition of CREB (unknown origin) expressed in HEK293T cells assessed as inhibition of forskolin-induced CREB transcription activity by measuring combination index at 5 to 10 uM incubated for 30 mins by luciferase reporter gene assay based Chou-Talalay method. It counts as cell-based. Put shortly:
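CRE-driven Renilla luciferase reporter in transfected HEK293T cells. Combinations were added 30 min before Fsk (10 μM) for 5 h. Activity was normalised to protein. Combination indexes were calculated by the Chou-Talalay method: CI > 1.0 antagonism, CI = 1.0 additive, CI < 1.0 synergy.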

The test system of data set [11] is MDA-MB-231. As to the kind of experiment: Synergistic potentiation of 2-(3-(2-Aminoethoxy)-2-naphthamido)-5-chlorophenyl 3-(3- Aminopropoxy)-2-naphthoate Dihydrochloride-induced growth inhibition of human MDA-MB-231 cells incubated for 72 hrs by MTT assay. It counts as functional. Put shortly:
as §2

Data set [12] can be described thus: Inhibition of Kix-Kid interaction (unknown origin) by biochemical split Renilla luciferase complementation assay. Also noted: species or system Homo sapiens.
The species entered for data set [13] is Homo sapiens. Briefly: Synergistic potentiation of 50 nM 2-(3-(2-Aminoethoxy)-2-naphthamido)-5-chlorophenyl 3-(3- Aminopropoxy)-2-naphthoate Dihydrochloride-induced inhibition of CREB in HEK293T cells assessed as inhibition of Fsk-induced NR4A2 gene expression at 5 uM pre-incubated for 1 hr before Fsk stimulation for 45 mins by qRT-PCR analysis. It counts as cell-based. Put shortly: as §3

Molecules are shown by their SMILES. The source made the active and inactive calls. The calls are words filed in the database; no cut-off is given here.

As to `CC(C)(C)OC(=O)NCCCOc1cc2ccccc2cc1C(=O)Nc1ccc(Cl)cc1OC(=O)C(C)(C)C`, in [1], the Drug uptake entry was “Active”.
`Cl.NCCCOc1cc2ccccc2cc1C(=O)NCCOc1cc2ccccc2cc1C(=O)Nc1ccc(Cl)cc1O` showed a solubility in data set [2] below 0.5 mg/mL.
For `Cl.Cl.NCCCOc1cc2ccccc2cc1C(=O)Oc1cc(Cl)ccc1NC(=O)c1cc2ccccc2cc1OCCN`, in data set [3], the IC50 stood at 0.25 µM. The values for the Drug metabolism entry in [4], in [5] and in data set [6] were “Metabolite detected”, 29% and 47%, respectively. This compound yielded a solubility in data set [2] above 100 mg/mL.
Consider `O=C1NCCOc2cc3ccccc3cc21`, for which the outcome in [7] was inactive. Further, the IC50 in data set [3] is above 50 µM. Moreover, the Drug uptake result in data set [1] was “Active”.
With `NCCCOc1cc2ccccc2cc1C(=O)Nc1ccc(Cl)cc1O`, the outcome in data set [7] and in data set [13] was Active. Besides, the “growth inhibition (GI)” value in data set [8] is “inactive”. The values for the concentration for half-maximal inhibition (IC50) in data set [3] and in [12] were 26.3 µM and above 50 µM, respectively. The inhibition entry in data set [9] was “inactive”. Moreover, the CI in [10] and in [11] was below 1 in each case. In data set [1], the Drug uptake entry is “Active”.
